Data set [1] in a line: melting temperature; fluorescence melt of hairpins on a sequencing array, two-state fit, raised by 9.35 °C to match UV melts. The conditions noted are these: sodium 0.088 M. The method, boiled down: (§1)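 Melting temperature and folding enthalpy were derived from bootstrapped two-state fits. The fitted temperatures were raised by 9.35 °C to agree with UV melts, and four replicates were combined by inverse variance. The underlying data were Cy3 fluorescence images of library hairpins, with annealed Cy3 and quencher oligos, on a sequenced MiSeq flow cell in 50 mM Na-HEPES pH 8.0, 25 mM NaCl, taken in 2.5 °C steps up to 60 °C, normalised to pre-quench Cy3 and to control constructs.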

Data set [2] is described as follows: folding enthalpy; higher = less favourable; fluorescence melt of hairpins on a sequencing array, two-state fit. The settings on record: sodium 0.088 M. The method, boiled down:
as §1

Turning to GTGGGGGGAAACCCTCAC (((.(((....))).))), the Tm in data set [1] is 52.6 °C. Further, the folding enthalpy in data set [2] was -30.3 kcal/mol.
Taken in the same sequence, the figures for GATCAGAGCGCTGATC ((((((....)))))) were 49.1 °C and -27.4 kcal/mol.
Taken in the same sequence, the figures for GTTACCGAAAGGTAGAAC ((((((....)))..))) were 29.3 °C and -10.1 kcal/mol.
In the same order, the values of GTCTACGAAAGTAGAC ((((((....)))))) are 66.8 °C and -36.8 kcal/mol.
With GATCTGTGGCCAGATC ((((((....)))))), the Tm in data set [1] stood at 50.4 °C. Also, the folding enthalpy in data set [2] is -33.9 kcal/mol.
In the same order, the values of GTTTCGGGAAACTGAAAC (((((.(....).))))) are 46.9 °C and -27.5 kcal/mol.
With GATCACTCACGTGATC ((((((....)))))), the Tm in data set [1] was 55.8 °C. In addition, in data set [2], the folding enthalpy was -41.5 kcal/mol.
For GGCATCGAAAGATTGGCC ((((((....)))..))), the Tm in data set [1] came to 44.2 °C. Moreover, in data set [2], the folding enthalpy is -22.2 kcal/mol.
For the sequence GATCCATGACTGGATC ((((((....)))))), in data set [1], the Tm was found to be 48.6 °C. Besides, in data set [2], the folding enthalpy is -35.5 kcal/mol.
In the same order, the values of GCAATGCGAAAGCTTCGC ((.(.((....)).).)) are 44 °C and -11.9 kcal/mol.
Take GCCATGGGAAACCATGAC (.(((((....))))).): the Tm in data set [1] is 41 °C. The folding enthalpy in data set [2] is -19.5 kcal/mol.
Taken in the same sequence, the figures for GCCACGCGAAAGCATAGC ((.(.((....)).).)) were 26.7 °C and -9.06 kcal/mol.
As to GATACCGGAAACGGTGTC ((.((((....)))).)), the Tm in data set [1] was 52.1 °C. The folding enthalpy in data set [2] was -28.8 kcal/mol.
In the same order, the values of GATCCGTGTTCGGATC ((((((....)))))) are 61.4 °C and -36.2 kcal/mol.
For the sequence GCACAGGGAAACCTGCAC (..((((....))))..), the Tm in data set [1] was 28.4 °C. Moreover, the folding enthalpy in data set [2] was -10.3 kcal/mol.
With GATCATCCCGATGATC ((((((....)))))), the Tm in data set [1] was found to be 52.1 °C. Also, in data set [2], the folding enthalpy is -51.9 kcal/mol.
Consider GATCGGATACCCGATC ((((((....)))))), for which the Tm in data set [1] came to 56.6 °C. In addition, the folding enthalpy in data set [2] was -40.3 kcal/mol.
As to GATCCGCGACGGATC ((((((...)))))), the Tm in data set [1] was 57.9 °C. For the same sequence, the folding enthalpy in data set [2] is -39 kcal/mol.
In the same order, the values of GCCAAAGGAAACTTTGAC (.(((((....))))).) are 32.3 °C and -21.9 kcal/mol.
Taken in the same sequence, the figures for AAAACGAAAGTTTT (((((....))))) were 47.3 °C and -14.8 kcal/mol.
Taken in the same sequence, the figures for GATCGTGTAACGATC ((((((...)))))) were 63.5 °C and -48.1 kcal/mol.
On to GCCCATCCGAAAGGAGGC (((..(((....)))))), for which, in data set [1], the Tm came to 44.5 °C. For the same sequence, the folding enthalpy in data set [2] is -14.3 kcal/mol.
In the same order, the values of GATCCACATCTGGATC ((((((....)))))) are 49.2 °C and -29.1 kcal/mol.
Take GCTCCTCCGAAAGGAAGC (((..(((....)))))): the Tm in data set [1] is 34.2 °C. In addition, in data set [2], the folding enthalpy is -15.9 kcal/mol.
Taken in the same sequence, the figures for GCCGTGCGAAAGCATAGC ((..(((....)))..)) were 43.3 °C and -13.6 kcal/mol.
Taken in the same sequence, the figures for GCCTCTGGAAACAGGGGC (((.(((....))).))) were 57.4 °C and -45.3 kcal/mol.
Take GGTGAAACGAAAGTTACC (((..(((....)))))): in data set [1], the Tm was determined as 30.5 °C. The folding enthalpy in data set [2] is -18 kcal/mol.
Take GACTAAGGAAACTTGGTC (((.(((....))).))): in data set [1], the Tm was found to be 39.3 °C. Further, the folding enthalpy in data set [2] is -30.1 kcal/mol.
Taken in the same sequence, the figures for GTAAGCGAAAGCTGGTAC ((((((....)))..))) were 32.3 °C and -11 kcal/mol.
Taken in the same sequence, the figures for GCGGGCGAAAGCCCTCGC ((((((....)))..))) were 50 °C and -13.1 kcal/mol.
GGACACGAAAGTGCATCC ((((((....)))..))): the Tm in data set [1] is 32.7 °C. Moreover, the folding enthalpy in data set [2] is -11.8 kcal/mol.
Taken in the same sequence, the figures for GCTCCGCGAAAGCTTAGC (((..((....))..))) were 35.1 °C and -14.4 kcal/mol.
In the same order, the values of GCACCACGAAAGTGTGC (((.(((....)))))) are 58.6 °C and -34.6 kcal/mol.
In the same order, the values of GCCCCGCGAAAGCTAGGC (((..((....))..))) are 45 °C and -18.7 kcal/mol.
As for GGTCCCGAAAGGGACACC ((((((....)))..))), the Tm in data set [1] amounted to 54.5 °C. Moreover, the folding enthalpy in data set [2] was -8.21 kcal/mol.
Taken in the same sequence, the figures for GAGTCGGGAAACCGGTTC ((..(((....)))..)) were 32.8 °C and -15.6 kcal/mol.
Taken in the same sequence, the figures for GACTCACGAAAGTGCGTC (((.(((....))).))) were 50.6 °C and -32.8 kcal/mol.

For the origin of these results see the array DNA melting data of Ke et al. (doi:10.1101/2024.01.08.574731).
